{"data": "Experimental data gathered from unrelated publications", "organism": "Leishmania major", "effect on": "parasite growth", "setting": "promastigote", "note": "Compare with care: the assays were run in different laboratories."}
{"Compound": "CCCc1cn(CCN2CCN(C(=O)c3c(C)nc4ccc(Cl)cn34)CC2)nn1", "test": "resazurin", "setting": "72 h", "quantity": "IC50", "result": "475 µM"}
{"Compound": "C[C@@H]1[C@H](O)[C@@H](C)/C=C/C=C/C=C/C=C/C=C/C=C/C=C/[C@H](O[C@@H]2O[C@H](C)[C@@H](O)[C@H](N)[C@@H]2O)C[C@@H]2O[C@](O)(C[C@@H](O)C[C@@H](O)[C@H](O)CC[C@@H](O)C[C@@H](O)CC(=O)O[C@H]1C)C[C@H](O)[C@H]2C(=O)O", "setting": "48 h", "quantity": "IC50", "result": "3.68 µM"}
{"Compound": "Cc1nc2ccc(Cl)cn2c1C(=O)N1CCN(Cc2cn(-c3cccc(Cl)c3)nn2)CC1", "test": "resazurin", "setting": "72 h", "quantity": "IC50", "result": "47.1 µM"}
{"Compound": "CC1(C)OB(CC2c3ccccc3C(=O)N2C2CCCCC2)OC1(C)C (stereo not drawn)", "quantity": "IC50", "result": "11.5 µM"}
{"Compound": "O=S(=O)(c1ccc(-c2ccc3ncnc(Nc4ccc(OCc5ccccc5)c(Cl)c4)c3c2)cc1)N1CCOCC1", "test": "resazurin", "quantity": "EC50", "result": "0.47 µM"}
{"Compound": "CC(=O)Oc1ccc(-c2oc3cc(OC(C)=O)cc(O)c3c(=O)c2OC(C)=O)cc1", "setting": "48 h", "quantity": "IC50", "result": "14.9 µM"}
{"Compound": "C[C@@H]1[C@H](O)[C@@H](C)/C=C/C=C/C=C/C=C/C=C/C=C/C=C/[C@H](O[C@@H]2O[C@H](C)[C@@H](O)[C@H](N)[C@@H]2O)C[C@@H]2O[C@](O)(C[C@@H](O)C[C@@H](O)[C@H](O)CC[C@@H](O)C[C@@H](O)CC(=O)O[C@H]1C)C[C@H](O)[C@H]2C(=O)O", "quantity": "IC50", "result": "0.83 µM"}
{"Compound": "CCCCCCCCCc1cn(CCN2CCN(C(=O)c3c(C)nc4ccc(Cl)cn34)CC2)nn1", "test": "resazurin", "setting": "72 h", "quantity": "IC50", "result": "62 µM"}
{"Compound": "C[C@@H]1[C@H](O)[C@@H](C)/C=C/C=C/C=C/C=C/C=C/C=C/C=C/[C@H](O[C@@H]2O[C@H](C)[C@@H](O)[C@H](N)[C@@H]2O)C[C@@H]2O[C@](O)(C[C@@H](O)C[C@@H](O)[C@H](O)CC[C@@H](O)C[C@@H](O)CC(=O)O[C@H]1C)C[C@H](O)[C@H]2C(=O)O", "setting": "24 h", "quantity": "IC50", "result": "0.243 µM"}
